High-throughput results from PubChem.
KCNK9 block: KCNK9 potassium channel inhibitors, primary screen, HEK293 cells, thallium flux; B-score at 10 µM; FluxOR thallium flux fluorescence; stronger effect = lower value; Potassium channel subfamily K member 9 (Homo sapiens), Q9NPC2; AID 488922, 2010; actives 1.2% (n = 310,000);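 active = ratio B-score over 3 SD below the library mean, with starting fluorescence within 5 SD of its mean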;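 also: negative B-score means less thallium flux so channel inhibition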
hERG rescue: hERG rescue from dofetilide block, primary screen, cell-based, CHO-hERG, FluxOR thallium flux, dofetilide IC70. Voltage-gated inwardly rectifying potassium channel KCNH2 (Homo sapiens), Q12809. dofetilide IC70 present. activation (rescue from dofetilide block), less the hit threshold, % at 10 µM. actives 0.51% (n = 310,000). AID 1511, 2009;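 active = activation above the mean of controls blocked by dofetilide plus 5 SD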;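 also: thallium influx through hERG after potassium depolarization seen as dye fluorescence rise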
KCNQ1 block: inhibitors of human KCNQ1 channel, primary screen, cell-based, thallium flux, high-throughput | B-score at 10 µM | AID 2642, 2010 | CHO-K1 KCNQ1, FluxOR thallium flux fluorescence; stronger effect = higher value | actives 1.3% (n = 310,000) | Potassium voltage-gated channel subfamily KQT member 1 (Homo sapiens), P51787;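 active = compounds whose thallium flux B-score, printed positive for inhibition, exceeds three library SD while starting fluorescence stays within three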;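 also: channel opened by potassium depolarization with thallium stimulus after 20 min compound exposure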
KCNQ1 pot: potentiators or activators of KCNQ1 channel, primary screen, cell-based, thallium flux, high-throughput; CHO-K1 KCNQ1, thallium flux FluxOR fluorescence; stronger effect = higher value; B-score at 10 µM; actives 0.35% (n = 310,000);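 active = fluorescence ratio B-score, a plate-corrected score, at least three library SD, with initial intensity B-score within 5 SD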
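System: CHO-K1 cells stably expressing KCNQ1 / Medium: assay buffer for compound exposure, DMSO matched across wells / Reagent: thallium- and potassium-containing depolarizing buffer / Compound: one concentration, matched DMSO / Incubation: 20 min compound pretreatment at room temperature / Measured by: kinetic FluxOR fluorescence, 10 s baseline plus 110 s post-stimulus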
KCNK3 inh: human KCNK3 channel inhibitors, primary screen, CHO cells, FluxOR thallium flux, B-score. B-score at 10 µM. actives 0.84% (n = 340,000). Potassium channel subfamily K member 3 (Homo sapiens), O14649. FluxOR fluorescence; stronger effect = lower value. AID 602410, 2012;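 active = B-score under library mean minus 4 SD, starting fluorescence ratio at most library mean plus 5 SD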;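 also: more negative B-score means stronger inhibition of thallium flux through KCNK3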
KCNK9 block conf: KCNK9 potassium channel inhibitors, confirmation, HEK293 cells, thallium flux, duplicate | shares compounds with KCNK9 block | inhibition, % at 10 µM | actives 43% (n = 4,900) | FluxOR thallium flux fluorescence;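 active = thallium signal inhibited by more than 5 SD of the compound-free buffer control wells, on both duplicate plates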;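 also: 0% = assay buffer control wells without compound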
Kir21 sel: mouse Kir2.1 channel inhibition, confirmation, selectivity assay for KCNK9 modulator project, cell-based, HEK293, thallium flux. shares compounds with KCNK9 block. Kir2.1 cells, FluxOR thallium flux fluorescence. inhibition, % at 10 µM. actives 4% (n = 4,900);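 active = thallium signal drop more than 5 SD beyond the mean of the no-compound control wells, seen in both duplicate plates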;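 also: signal is fluorescence rise after thallium addition divided by baseline fluorescence; plate controls were assay buffer only for no effect and full block by chlorpromazine control for full effect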
Target sequence (P35561 whole entry, looked up): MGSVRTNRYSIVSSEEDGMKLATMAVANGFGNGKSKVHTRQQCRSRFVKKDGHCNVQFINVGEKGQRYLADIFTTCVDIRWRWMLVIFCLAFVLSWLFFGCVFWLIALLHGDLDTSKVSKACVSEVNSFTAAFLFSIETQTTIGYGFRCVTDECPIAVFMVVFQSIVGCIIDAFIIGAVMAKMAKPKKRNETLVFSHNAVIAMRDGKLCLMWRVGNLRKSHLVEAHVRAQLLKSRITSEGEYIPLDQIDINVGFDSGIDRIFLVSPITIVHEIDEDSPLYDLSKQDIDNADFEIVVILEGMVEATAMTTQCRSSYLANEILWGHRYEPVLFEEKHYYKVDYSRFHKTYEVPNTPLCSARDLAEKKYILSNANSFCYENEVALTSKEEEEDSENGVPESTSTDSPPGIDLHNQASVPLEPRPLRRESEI
HEK293 Tl ctr: thallium flux in non-induced HEK293 cells, confirmation, counter-screen for KCNK9 inhibitor project, cell-based, second counter screen, non-induced KCNK9-HEK293; shares compounds with KCNK9 block; FluxOR thallium flux; inhibition, % at 10 µM; actives 40% (n = 4,900); AID 492997, 2010;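 active = thallium signal drop beyond 5 SD of the untreated control mean, on both duplicate plates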;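 also: plate controls were buffer only IC0 wells for no effect and SID17386958 at its maximal inhibitory level for full effect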
KCNK3 inh conf: retest of human KCNK3 channel inhibitors, confirmation, CHO cells, FluxOR thallium flux, triplicate; FluxOR fluorescence; 0% buffer, 100% carvedilol maximal block; ratio percent of control, % at 10 µM; shares compounds with KCNK3 inh; actives 99% (n = 2,400);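 active = ratio percent of control, averaged over triplicates, above buffer control mean plus 5 SD, cut at about 64% in these data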;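 also: ratio is the fluorescence rise from min to max over baseline after thallium stimulus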
KCNK3 uninduced: thallium flux inhibition in non-induced cells, primary screen, counter-screen for KCNK3 inhibitor project, cell-based, non-induced KCNK3 line, FluxOR thallium, triplicate. non-induced KCNK3 parental cells; stronger effect = lower value. actives 40% (n = 2,400). shares compounds with KCNK3 inh. thallium flux ratio (lower = more inhibition) at 10 µM. AID 651747, 2012;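 active = thallium flux ratio, averaged over three wells, more than 5 SD below the buffer control mean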;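 also: host cells are CHO cells without KCNK3 induction; ratio is peak minus trough fluorescence over baseline then normalized to buffer controls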
Numbers without * were called inactive; i = inactive; · = no result shown. Rows were chosen to be rich in hits. Some 3.1% of all compounds tested hit in one or more screens of this group.

SMILES	KCNK9 block	hERG rescue	KCNQ1 block	KCNQ1 pot	KCNK3 inh	KCNK9 block conf	Kir21 sel	HEK293 Tl ctr	KCNK3 inh conf	KCNK3 uninduced
COc1ccc(S(=O)(=O)NNC(=O)c2csc(-n3nc(C)cc3C(F)(F)F)n2)cc1OC	i	-4	i	i	i	·	·	·	·	·
O=S(Cc1cc(Oc2ccccc2)nc(-c2ccccc2)n1)c1ccccc1 (stereo not drawn)	-18*	-11	i	i	-10*	70%*	i	37%*	115*	i
CN(c1ccccc1)S(=O)(=O)c1cccc(NC(=O)CN2CCCc3ccccc32)c1	-11*	-8	i	i	-9.8*	50%*	i	24%*	113*	i
COc1cc(C2SCC(=O)N2c2nnc(C34CC5CC(CC(C5)C3)C4)s2)cc(OC)c1OC (stereo not drawn)	i	-6	i	i	i	i	i	i	·	·
O=C(NC1CCCCC1)c1cc2ccccc2cc1O	-12*	-13	i	i	-9.4*	26%*	i	i	107*	i
COc1cc(COc2ccc3c(C)c(Cc4ccccc4)c(=O)oc3c2)cc(OC)c1OC	i	-13	i	i	i	i	i	i	·	·
Cc1cc(OCC(=O)N2CCc3ccccc3C2)c2c(-c3ccccc3)cc(=O)oc2c1	i	-3	i	i	-11*	i	i	i	99*	i
O=C(Nc1nc(-c2ccccc2)cs1)c1ccco1	i	-12	i	i	i	·	·	·	·	·
O=C(Nc1cccc(NC(=O)c2cccs2)c1)c1ccc(Br)o1	-16*	-12	i	i	-10*	62%*	i	i	99*	i
CC(=O)c1cc2c(cc1NS(=O)(=O)c1ccc(F)cc1)OCO2	i	-10	i	i	i	·	·	·	·	·
N#CCSc1nc2c(c(C3CC=CCC3)c1C#N)CCC2 (stereo not drawn)	-8.4*	-14	i	i	i	34%*	i	42%*	107*	i
CC1CN(C(=O)COC(=O)Cc2c(Cl)cccc2Cl)CC(C)O1 (stereo not drawn)	·	·	·	·	i	·	·	·	·	·
COc1ccc(C2CC(c3ccc4ccccc4c3)=NN2C(=O)CNC2CCCCC2)cc1 (stereo not drawn)	-8.9*	-29	i	i	-11*	44%*	i	30%*	133*	i
CCCCC(CC)C(=O)Oc1ccc(O)c(C(C)(C)C)c1 (stereo not drawn)	-16*	-11	i	i	-12*	74%*	i	31%*	79*	i
COCCn1c(=NC(=O)CSC(C)=O)sc2cc(OC)ccc21	-16*	-10	i	i	-8.9*	60%*	i	26%*	93*	i
CCC(C)C(N)C1=NC(C(=O)N[C@@H](CC(C)C)C(=O)N[C@H](CCC(=O)[O-])C(=O)N[C@H](C(=O)N[C@H]2CCCCNC(=O)[C@H](CC(N)=O)NC(=O)[C@@H](CC(=O)[O-])NC(=O)[C@H](Cc3cnc[nH]3)NC(=O)[C@@H](Cc3ccccc3)NC(=O)[C@H]([C@@H](C)CC)NC(=O)[C@@H](CCCN)NC2=O)[C@@H](C)CC)CS1.[Zn+2] (stereo partly drawn)	·	·	·	·	i	·	·	·	·	·
Cc1nn(-c2ccccc2)c(Cl)c1/C=N/Nc1ccc(S(=O)(=O)Nc2ccccc2C(=O)O)cc1[N+](=O)[O-]	i	-11	i	i	i	i	i	i	·	·
NCCc1c(-c2ccccc2)n(-c2ccccc2)c2ccccc12	-9.9*	-31	13*	i	i	54%*	62%*	36%*	136*	i
COC(=O)c1cc2sccc2n1Cc1nc(-c2cccc(Cl)c2)oc1C	-8.5*	-1	i	i	-8.7*	28%*	i	30%*	93*	i
C=CCOC1COC2C(OCC=C)COC12 (stereo not drawn)	·	·	·	·	i	·	·	·	·	·
CCn1cc(Br)c(C(=O)Nc2ccc(C(=O)OC(C)C)cc2)n1	-11*	-5	i	i	-9.7*	41%*	i	26%*	99*	i
Cc1cccc(N2CCN(S(=O)(=O)c3ccc4c(c3)CCCN4C(=O)C3CCC3)CC2)c1C	i	-9	i	i	i	i	i	i	·	·
Cc1ccc(S(=O)(=O)NN2C(=O)/C(=C/c3ccc(C(=O)O)cc3)SC2=S)cc1	i	-5	i	i	i	·	·	·	·	·
O=C(c1ccc(F)c(S(=O)(=O)N2CCOCC2)c1)N1CCN(c2ncccn2)CC1	·	·	·	·	i	·	·	·	·	·
COc1ccc(OCc2n(CC(=O)OC3CC(C)CCC3C(C)C)c3ccccc3[n+]2C)cc1 (stereo not drawn)	-14*	-37	10*	i	-10*	70%*	79%*	i	112*	i
O=C(NN=C1CCCC1)c1[nH]c2ccc(Br)cc2c1-c1ccccc1	-8.7*	-16	7*	i	i	i	i	i	91*	i
CCOC(=O)c1ccc(Cn2c(-c3ccccc3)nnc2-c2ccccc2)o1	-13*	-6	i	i	-9.3*	56%*	i	40%*	115*	0.15*
CC(C)CCN(C(=S)Nc1cccc(F)c1)C(C)c1cccs1 (stereo not drawn)	-10*	-14	i	i	-14*	50%*	i	50%*	119*	0.15*
COc1ccc(OC)c(NC(=O)CN(Cc2ccc(F)cc2)C2CCCCC2)c1	-14*	-19	i	i	-8.8*	69%*	i	48%*	56*	0.12*
